Measured values as given in ChEMBL document CHEMBL4622983, “Structure-Activity Relationship Studies of α-Ketoamides as Inhibitors of the Phospholipase A and Acyltransferase Enzyme Family” (J Med Chem, 2020).

Tests used:
Assay type in all cases: cell-free, HEK-293T
[1] = molecular target: T1, Phospholipase A and acyltransferase 4 (Homo sapiens, UniProt Q9UL19); test: Inhibition of full-length C-terminal FLAG-tagged human PLAAT4 expressed in HEK293T cell lysate preincubated for 30 mins followed by MB064 addition and measured after 20 mins by SDS-PAGE based ABPP analysis
T1 sequence (Q9UL19 whole entry): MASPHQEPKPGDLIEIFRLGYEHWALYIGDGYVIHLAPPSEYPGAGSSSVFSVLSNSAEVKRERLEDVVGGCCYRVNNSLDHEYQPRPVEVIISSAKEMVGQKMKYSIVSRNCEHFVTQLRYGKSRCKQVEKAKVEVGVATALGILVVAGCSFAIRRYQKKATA
How it was run: (§1)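 Dose–response competitive ABPP on cytosol only, from HEK293T overexpressing FLAG-tagged PLAAT. Inhibitor 30 min rt, then MB064 20 min rt. PLAAT2 0.25 μg/μL with 250 nM probe; PLAAT3 0.5 μg/μL with 250 nM; PLAAT4 and PLAAT5 1 μg/μL with 500 nM. Fluorescence normalized to Coomassie. IC50 from curves, reported as pIC50 ± SEM, n = 3.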

[2] = molecular target: T2, Phospholipase A and acyltransferase 3 (Homo sapiens, UniProt P53816); test: Inhibition of full-length C-terminal FLAG-tagged human PLAAT3 expressed in HEK293T cell lysate preincubated for 30 mins followed by MB064 addition and measured after 20 mins by SDS-PAGE based ABPP analysis; details: for pIC50: hek-293t; how it was run: as §1
T2 sequence (P53816 whole entry): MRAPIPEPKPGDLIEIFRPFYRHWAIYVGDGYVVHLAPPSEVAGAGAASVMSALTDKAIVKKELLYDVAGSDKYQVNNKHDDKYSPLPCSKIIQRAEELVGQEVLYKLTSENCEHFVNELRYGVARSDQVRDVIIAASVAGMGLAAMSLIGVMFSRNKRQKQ

[3] = molecular target: T3, Phospholipase A and acyltransferase 2 (Homo sapiens, UniProt Q9NWW9); test: Inhibition of full-length C-terminal FLAG-tagged human PLAAT2 expressed in HEK293T cell lysate preincubated for 30 mins followed by MB064 addition and measured after 20 mins by SDS-PAGE based ABPP analysis; how it was run: as §1
T3 sequence (Q9NWW9 whole entry): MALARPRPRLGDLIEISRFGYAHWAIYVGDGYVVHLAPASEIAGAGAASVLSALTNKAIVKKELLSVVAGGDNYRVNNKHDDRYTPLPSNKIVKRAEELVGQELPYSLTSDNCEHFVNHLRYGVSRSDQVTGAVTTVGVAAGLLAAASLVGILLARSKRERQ

[4] = molecular target: T4, Phospholipase A and acyltransferase 5 (Homo sapiens, UniProt Q96KN8); test: Inhibition of full-length C-terminal FLAG-tagged human PLAAT5 expressed in HEK293T cell lysate preincubated for 30 mins followed by MB064 addition and measured after 20 mins by SDS-PAGE based ABPP analysis; how it was run: as §1
T4 sequence (Q96KN8 whole entry): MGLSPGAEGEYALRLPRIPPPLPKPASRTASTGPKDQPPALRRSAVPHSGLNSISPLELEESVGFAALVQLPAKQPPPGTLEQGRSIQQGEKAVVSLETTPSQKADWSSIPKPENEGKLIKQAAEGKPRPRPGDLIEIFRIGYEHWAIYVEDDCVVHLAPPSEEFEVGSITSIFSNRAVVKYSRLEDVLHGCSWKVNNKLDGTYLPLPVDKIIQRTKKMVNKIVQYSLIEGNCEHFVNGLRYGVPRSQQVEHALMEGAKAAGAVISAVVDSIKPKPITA

| IC50 [1] [µM] | IC50 [2] [µM] | IC50 [3] [µM] | IC50 [4] [µM] | pIC50 [2] | SMILES |
| --- | --- | --- | --- | --- | --- |
| 7.94 | > 10 | > 10 | 3.16 |  | O=C(/C=C/c1cccc(Br)c1)C(=O)NCCc1ccccc1 |
| 1.26 | 1.58 | 2.51 | 1.26 |  | O=C(CCc1cccc(Cl)c1)C(=O)NCCc1ccccc1 |
| 1 | 0.1 | 2 | 0.1 |  | O=C(CCc1ccc(Cl)c(Cl)c1)C(=O)NCCc1ccccc1 |
| 6.31 | 2.51 | 5.01 | 0.631 |  | O=C(/C=C/c1ccc(Br)cc1)C(=O)NCCc1ccccc1 |
| 0.631 |  |  | 0.0316 | 7 | O=C(CCCc1ccccc1)C(=O)NCCc1ccc(Oc2ccc(C(F)(F)F)cn2)cc1 |
| 10 | 5.01 | 7.94 | 1.58 |  | O=C(CCc1ccc(F)cc1)C(=O)NCCc1ccccc1 |
| 1.26 | 3.16 | 3.16 | 1.26 |  | COc1ccc(CCC(=O)C(=O)NCCc2ccccc2)cc1 |
| 1.58 | 0.794 | 1.58 | 0.0794 |  | COc1ccc(CCNC(=O)C(=O)CCCc2ccccc2)cc1 |
| 0.794 | 0.251 | 1.26 | 0.0631 |  | O=C(CCCc1ccccc1)C(=O)NCCc1ccc(Cl)cc1Cl |
| 0.631 | 0.251 | 0.501 | 0.0631 |  | O=C(CCCc1ccccc1)C(=O)NCCc1ccc(Oc2cnccn2)cc1 |
| > 10 | > 10 | > 10 | > 10 |  | O=C(CCc1ccccc1)C(F)(F)C(=O)NCCc1ccccc1 |
| 0.2 | 0.251 | 0.631 | 0.0794 |  | O=C(CCCc1ccccc1)C(=O)NCCc1ccc(Oc2ccnc(Cl)n2)cc1 |
| 3.98 | 7.94 | 2.51 | 1 |  | CCNC(=O)C(=O)CCc1ccc(Cl)cc1 |
| > 10 | > 10 | > 10 | > 10 |  | CN1CCN(C(=O)C(=O)CCc2ccc(Cl)cc2)CC1 |
| > 10 | > 10 | > 10 | > 10 |  | CN(C)C(=O)C(=O)CCc1ccc(Cl)cc1 |
| > 10 | > 10 | > 10 | > 10 |  | O=C(CCc1ccccc1)CC(=O)NCc1ccccc1 |
| > 10 | > 10 | > 10 | > 10 |  | COCCN(CCOC)C(=O)C(=O)CCc1ccc(Cl)cc1 |
| > 10 | > 10 | > 10 | > 10 |  | O=C(CCc1ccc(Cl)cc1)C(=O)N1CCC[C@H]1Cc1ccccc1 |
| > 10 | > 10 | > 10 | > 10 |  | O=C(NCCc1ccccc1)C(=O)c1ccccc1 |
| > 10 | > 10 | > 10 | > 10 |  | CN(CCc1ccccc1)C(=O)C(=O)CCc1ccc(Cl)cc1 |
| > 10 | > 10 | > 10 | > 10 |  | O=C(CCc1ccccc1)[C@H](F)C(=O)NCc1ccccc1 |
| 2.51 | 3.16 | 2.51 | 1 |  | O=C(/C=C/c1cccc(-c2ccccc2)c1)C(=O)NCCc1ccccc1 |
| > 10 | > 10 | > 10 | > 10 |  | O=C(CCc1ccc(Cl)cc1)C(=O)N1CCOCC1 |
| 2.51 | 1.58 | 1.26 | 0.158 |  | O=C(CCCc1ccccc1)C(=O)NCCc1ccc(O)cc1 |
| > 10 | > 10 | > 10 | > 10 |  | O=C(CCc1ccccc1)C(F)(F)C(=O)NCc1ccccc1 |
| > 10 | > 10 | > 10 | > 10 |  | CCOC(=O)C(F)(F)C(O)CCc1ccccc1 (stereo not drawn) |
| 0.2 | 0.158 | 0.251 | 0.01 |  | O=C(CCCc1ccccc1)C(=O)NCCc1ccc(Br)cc1 |

| IC50 [1] [µM] | IC50 [2] [µM] | IC50 [3] [µM] | IC50 [4] [µM] | pIC50 [2] | SMILES |
| --- | --- | --- | --- | --- | --- |
| 1.26 | 2 | 2 | 0.251 |  | O=C(CCCc1ccccc1)C(=O)NCCc1ccc(Oc2ncccn2)cc1 |
| 1.58 | 1 | 0.631 | 0.2 |  | O=C(CCc1ccc(Cl)cc1)C(=O)NCCCCc1ccccc1 |
| 2.51 | 2 | 1.26 | 1.58 |  | O=C(CCc1ccccc1Cl)C(=O)NCCc1ccccc1 |
| 2.51 | 7.94 | 2 | 0.316 |  | O=C(CCc1ccc(C(F)(F)F)cc1)C(=O)NCCc1ccccc1 |
| > 10 | > 10 | > 10 | > 10 |  | CC(=O)C(=O)NCCc1ccccc1 |
| > 10 | > 10 | > 10 | > 10 |  | O=C(CCc1ccc(Cl)cc1)C(=O)N1CC[C@@H](c2ccccc2)C1 |
| 2.51 | 5.01 | 1.58 | 1 |  | COc1ccc(/C=C/C(=O)C(=O)NCCc2ccccc2)cc1 |
|  |  |  |  | 6 | O=C(CCc1ccc(Cl)cc1)C(=O)NCCc1ccccc1 |
| 3.16 | > 10 | > 10 | 1 |  | O=C(CCc1ccccc1)C(=O)NCCc1ccccc1 |
| > 10 | > 10 | > 10 | > 10 |  | O=C(CCc1ccc(Cl)cc1)C(=O)N1CCCCC1 |
| 10 | 1.58 | 7.94 | 6.31 |  | O=C(/C=C/c1ccccc1)C(=O)NCCc1ccccc1 |
| 0.631 | 0.398 | 0.501 | 0.1 |  | O=C(CCCc1ccccc1)C(=O)NCCc1ccccc1 |
| > 10 | > 10 | > 10 | > 10 |  | O=C(NCc1ccccc1)C(F)(F)C(O)CCc1ccccc1 (stereo not drawn) |
| 0.0794 | 0.158 | 0.2 | 0.0794 |  | O=C(CCCc1ccccc1)C(=O)NCCc1ccc(Oc2ccc(C(F)(F)F)nc2)cc1 |
| > 10 | > 10 | > 10 | > 10 |  | CCN(CCc1ccccc1)C(=O)C(=O)CCc1ccc(Cl)cc1 |
| > 10 | > 10 | > 10 | > 10 |  | O=C(CCc1ccc(Cl)cc1)C(=O)N1CCCC1 |
| 1 | 0.2 | 0.794 | 0.0501 |  | O=C(CCCc1ccccc1)C(=O)NCCc1cccc(Cl)c1 |
| > 10 | > 10 | > 10 | > 10 |  | O=C(NCCc1ccccc1)C(=O)c1ccc(Cl)cc1 |
| > 10 | > 10 | > 10 | > 10 |  | O=C(CCc1ccc(Cl)cc1)C(=O)N1CCCC[C@H]1c1ccccc1 |
| 1.58 | 2 | 5.01 | 2.51 |  | Cc1ccc(CCC(=O)C(=O)NCCc2ccccc2)cc1 |
| 6.31 | 1 | 5.01 | 0.316 |  | COc1ccc(CCNC(=O)C(=O)CCCc2ccccc2)cc1OC |
| 2.51 | 1.26 | 6.31 | 0.794 |  | O=C(CCCc1ccccc1)C(=O)NCCc1ccccc1Cl |
| 2.51 | 2.51 | 1.58 | 0.631 |  | O=C(/C=C/c1ccc(Cl)cc1)C(=O)NCCc1ccccc1 |
| 2.51 | 1.58 | 2.51 | 0.251 |  | O=C(CCc1ccc(Cl)cc1)C(=O)NCc1ccccc1 |
| 1.58 | 1 | 3.16 | 0.158 |  | O=C(CCCCc1ccccc1)C(=O)NCCc1ccccc1 |
| 1.26 | 0.126 | 2 | 0.0398 |  | Cc1ccc(CCNC(=O)C(=O)CCCc2ccccc2)cc1 |
